Type in all cases: functional
Assay [1] deals with T1, Ecdysone receptor (Bombyx mori) (UniProt P49881).
T1 sequence (whole entry): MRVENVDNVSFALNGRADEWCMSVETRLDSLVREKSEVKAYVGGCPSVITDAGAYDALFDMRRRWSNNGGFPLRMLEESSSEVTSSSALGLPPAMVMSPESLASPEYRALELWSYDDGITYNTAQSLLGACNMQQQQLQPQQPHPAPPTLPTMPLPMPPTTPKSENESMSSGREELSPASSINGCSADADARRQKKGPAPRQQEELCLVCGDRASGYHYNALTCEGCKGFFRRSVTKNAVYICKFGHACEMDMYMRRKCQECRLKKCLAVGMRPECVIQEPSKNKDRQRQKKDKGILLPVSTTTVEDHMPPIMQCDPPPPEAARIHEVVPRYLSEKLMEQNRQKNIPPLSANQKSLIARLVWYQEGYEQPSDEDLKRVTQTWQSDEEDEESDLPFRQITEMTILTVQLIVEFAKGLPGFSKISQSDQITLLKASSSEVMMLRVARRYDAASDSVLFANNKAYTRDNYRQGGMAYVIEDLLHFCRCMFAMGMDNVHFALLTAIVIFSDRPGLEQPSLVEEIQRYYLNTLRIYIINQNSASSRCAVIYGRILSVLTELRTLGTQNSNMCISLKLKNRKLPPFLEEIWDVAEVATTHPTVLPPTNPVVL
The assay is described as follows: Agonist activity against Bombyx mori ecdysone receptor. A digest of the protocol:
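HEK-293 clone Z3 stably expressing Bombyx mori EcR with a β-galactosidase reporter under an ecdysone response element. Cells seeded at 2.5 × 10⁴ cells mL⁻¹ and held 24 h at 37 °C, 5% CO₂. Ligands from 10 mM DMSO stocks were diluted 100-fold in medium (final DMSO 0.03%). Luminescence read at 48 h; dose-response value is the dose giving 50% of maximal transactivation.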

For assay [2], the system named is HEK293. The assay is described as follows: Dose response transactivation assay result expressed as dose affording 50% of max transactivation. The settings on record: Homo sapiens, read-out: LC50. A digest of the protocol:
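HEK-293 clone Z3 engineered to express Bombyx mori EcR, with a β-galactosidase gene under an ecdysone response element. Cells seeded at 2.5 × 10⁴ cells mL⁻¹, grown 24 h at 37 °C in 5% CO₂, then dosed across a concentration series from 10 mM DMSO stocks. Final DMSO 0.03%. Bioluminescent β-gal readout at 48 h; value is dose giving 50% of maximum transactivation.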

A short description of assay [3]: Ratio of max level of gene expression of compound to max level of gene expression with compound 1d. The essentials: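 Dose-response assay in Z3 HEK-293 cells (Bombyx mori EcR, ecdysone response element–β-galactosidase reporter), 48 h ligand exposure, final DMSO 0.03%, bioluminescent read-out. Value is the compound's maximal reporter expression divided by the maximal expression given by the reference dibenzoylhydrazine ecdysone agonist.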

As to `CC(C)(NC(=O)c1ccccc1)C(=O)c1ccccc1`, in assay [1], the Fold induction is 1.

For the compound `CCC(CC)(NC(=O)c1cccc(OC)c1C)C(=O)c1ccccc1OC`, in assay [2], the EC50 (transactivation) came to 6.2 µM. Further, in assay [3], the Rel Max FI came to 0.29. Moreover, the Fold induction in assay [1] was determined as 384.

Take `CCC(CC)(NC(=O)c1cccc(OC)c1C)C(=O)c1cccc(OC)c1`: the EC50 (transactivation) in assay [2] came out at 33.3 µM. For the same compound, the Rel Max FI in assay [3] turned out to be 0.01. In assay [1], this compound showed a Fold induction of 256.

Turning to `COc1cccc(C(=O)NC(C)(C(=O)c2cc(C)cc(C)c2)C(C)C)c1C` (stereo unspecified), the EC50 (transactivation) in assay [2] turned out to be 2.1 µM. Further, in assay [3], the Rel Max FI worked out at 0.75. In assay [1], the Fold induction amounted to 751.

In assay [1], `O=C(NC1(C(=O)c2ccccc2)CCCC1)c1ccc2c(c1)OCO2` had a Fold induction of 1.

Take `COc1cccc(C(=O)NC2(C(=O)c3cc(C)cc(C)c3)CCCC2)c1C`: in assay [2], the EC50 (transactivation) was 1.9 µM. In assay [3], the Rel Max FI came to 0.85. In addition, in assay [1], the Fold induction came to 660.

For the compound `CCC(CC)(NC(=O)c1cccc(OC)c1C)C(=O)c1ccc(OC)cc1`, in assay [1], the Fold induction was 4.

`COc1cccc(C(=O)NC2(C(=O)c3ccccc3)CCCC2)c1`: the Fold induction in assay [1] was 2.

Compound `CCC(CC)(NC(=O)c1cccc(OC)c1C)C(=O)c1ccc(C)cc1` displayed a Fold induction in assay [1] of 8.

Compound `O=C(NC1(C(=O)c2ccccc2)CCCC1)c1ccccc1` had a Fold induction in assay [1] of 2.

`COc1cccc(C(=O)NC(C)(C(=O)c2ccccc2C)C(C)C)c1C` (stereo unspecified): in assay [2], the EC50 (transactivation) amounted to 18 µM. In addition, the Rel Max FI in assay [3] came out at 0.26. The same compound showed a Fold induction in assay [1] of 452.

`Cc1ccccc1C(=O)NC1(C(=O)c2ccccc2)CCCC1`: in assay [1], the Fold induction was determined as 2.

As to `CCC(CC)(NC(=O)c1cccc(OC)c1C)C(=O)c1ccccc1C`, the Fold induction in assay [1] came out at 5.

In the case of `COc1cccc(C(=O)NC(C)(C(=O)c2ccc(C)cc2)C(C)C)c1C` (stereo unspecified), the EC50 (transactivation) in assay [2] is 20 µM. The Rel Max FI in assay [3] was determined as 0.05. Also, the Fold induction in assay [1] stood at 31.

Take `CCC(CC)(NC(=O)c1cccc(OC)c1C)C(=O)c1cccc(C)c1`: the EC50 (transactivation) in assay [2] was found to be 6.6 µM. The Rel Max FI in assay [3] is 0.25. Besides, the Fold induction in assay [1] was determined as 525.

In turn, `COc1cccc(C(=O)NC(C)(C)C(=O)c2ccccc2)c1C` gave a Fold induction in assay [1] of 2.

Consider `COc1cccc(C(=O)NC(C)(C(=O)c2ccc(F)c(C)c2)C(C)C)c1C` (stereo unspecified), for which, in assay [3], the Rel Max FI is 0.24.

Take `COc1cccc(C(=O)C(C)(NC(=O)c2cccc(OC)c2C)C(C)C)c1` (stereo unspecified): the EC50 (transactivation) in assay [2] came to 25.5 µM. The Rel Max FI in assay [3] worked out at 0.12. The Fold induction in assay [1] came to 35.

As to `COc1cccc(C(=O)NC(C)(C(=O)c2cccc(C)c2)C(C)C)c1C` (stereo unspecified), in assay [2], the EC50 (transactivation) worked out at 8.6 µM. Also, the Rel Max FI in assay [3] was found to be 0.47. Also, the Fold induction in assay [1] turned out to be 370.

On to `COc1cccc(C(=O)NC2(C(=O)c3ccc(F)c(C)c3)CCCC2)c1C`, for which, in assay [2], the EC50 (transactivation) stood at 3.5 µM. The Rel Max FI in assay [3] is 0.43. The Fold induction in assay [1] is 487.

Regarding `COc1ccccc1C(=O)C1(NC(=O)c2cccc(OC)c2C)CCCC1`, the EC50 (transactivation) in assay [2] is 5.2 µM. For the same compound, the Rel Max FI in assay [3] was 0.7. Also, the Fold induction in assay [1] amounted to 1200.

As for `CC(C)(NC(=O)c1ccc2c(c1)OCO2)C(=O)c1ccccc1`, the Fold induction in assay [1] stood at 1.

For `CCc1ccc(C(=O)NC(C)(C)C(=O)c2ccccc2)cc1`, in assay [1], the Fold induction is 2.

For the compound `COc1cccc(C(=O)NC2(C(=O)c3ccc(F)cc3)CCCC2)c1C`, in assay [2], the EC50 (transactivation) is 15 µM. Moreover, the Rel Max FI in assay [3] is 0.14. Also, the Fold induction in assay [1] amounted to 218.

`COc1cccc(C(=O)C2(NC(=O)c3cccc(OC)c3C)CCCC2)c1`: the Rel Max FI in assay [3] worked out at 0.12.

In turn, `COc1ccc(C(=O)C2(NC(=O)c3cccc(OC)c3C)CCCC2)cc1` displayed a Fold induction in assay [1] of 5.

In the case of `COc1cccc(C(=O)NC2(C(=O)c3cccc(C)c3)CCCC2)c1C`, in assay [2], the EC50 (transactivation) was 3.4 µM. The Rel Max FI in assay [3] came out at 0.46. Moreover, the Fold induction in assay [1] stood at 291.

Turning to `COc1cccc(C(=O)NC2(C(=O)c3ccc(C)cc3)CCCC2)c1C`, the Fold induction in assay [1] turned out to be 21.

Take `CCC(CC)(NC(=O)c1cccc(OC)c1C)C(=O)c1ccc(F)c(C)c1`: in assay [2], the EC50 (transactivation) is 10.4 µM. In addition, the Rel Max FI in assay [3] was 0.07. The compound also came in with a Fold induction in assay [1] of 223.

As to `COc1cccc(C(=O)NC2(C(=O)c3ccccc3C)CCCC2)c1C`, the Fold induction in assay [1] amounted to 30.

As to `CCC(CC)(NC(=O)c1cccc(OC)c1C)C(=O)c1ccc(F)cc1`, the EC50 (transactivation) in assay [2] came to 13.7 µM. Further, the Rel Max FI in assay [3] came out at 0.04. The compound further registered a Fold induction in assay [1] of 60.

With `COc1cccc(C(=O)NC(C)(C(=O)c2ccccc2)C(C)C)c1C` (stereo unspecified), the EC50 (transactivation) in assay [2] turned out to be 33.3 µM. The Rel Max FI in assay [3] came out at 0.04. The compound further came in with a Fold induction in assay [1] of 71.

Take `Cc1ccccc1C(=O)NC(C)(C)C(=O)c1ccccc1`: in assay [1], the Fold induction is 1.

As for `CCC(CC)(NC(=O)c1cccc(OC)c1C)C(=O)c1ccccc1`, the Fold induction in assay [1] came to 11.

`COc1ccccc1C(=O)C(C)(NC(=O)c1cccc(OC)c1C)C(C)C` (stereo unspecified): in assay [2], the EC50 (transactivation) came out at 15 µM. In assay [3], the Rel Max FI was determined as 0.2. Also, in assay [1], the Fold induction turned out to be 599.

As to `COc1cccc(C(=O)NC2(C(=O)c3ccccc3)CCCC2)c1C`, in assay [2], the EC50 (transactivation) amounted to 2.7 µM. Besides, in assay [3], the Rel Max FI stood at 0.14. Moreover, the Fold induction in assay [1] came to 71.

Consider `CCC(CC)(NC(=O)c1cccc(OC)c1C)C(=O)c1cc(C)cc(C)c1`, for which the EC50 (transactivation) in assay [2] came out at 4.5 µM. The Rel Max FI in assay [3] came out at 0.6. Also, in assay [1], the Fold induction came to 1000.

With `COc1cccc(C(=O)NC(C)(C)C(=O)c2ccccc2)c1`, the Fold induction in assay [1] was 1.

The values above are taken from ChEMBL document CHEMBL1136556, “Synthesis and SAR of alpha-acylaminoketone ligands for control of gene expression” (2003).
